Measured values published in ChEMBL document CHEMBL1124297, “7-Aminoquinolines. A novel class of agents active against herpesviruses” (J Med Chem, 1988).
Values after ≈ are worked out from the molar mass of the structure shown.

Assays:
[1] = test system: Human alphaherpesvirus 1; assay: Inhibitory activity against herpes simplex virus type-1 (HSV-1) replication in KB cells; assay type: functional, organism-based; conditions: Human alphaherpesvirus 1, KB
How it was run: (§1)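 HSV-1 (HF strain)-infected KB cells were treated in duplicate for 20 h with five or six half-log dilutions of compound. The disrupted cultures were serially diluted onto BHK 21/4 cells, and titers were determined by counting macroscopic plaques. I50 came from linear regression of log concentration versus % inhibition of viral replication. Each assay included 10 µg/mL ara-A as positive control, and a set was rejected if ara-A deviated by more than 1.5 SD.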

[2] = test system: Human alphaherpesvirus 1; assay: In vitro therapeutic index as ratio of cytotoxicity to inhibition of viral replication; assay type: organism-based; conditions: human alphaherpesvirus 1, in vitro; read-out: Therapeutic index
How it was run: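 Ratio of the cytotoxicity I50 to the HSV-1 replication I50, rounded to the nearest whole number. Cytotoxicity I50 was the mean of four I50 values (Lowry protein, 3H-amino acid uptake, diphenylamine DNA, [3H]thymidine uptake) in uninfected KB cells after 20 h. Replication I50 was from plaque titers of infected KB cultures after 20 h.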

[3] = test system: KB (Homo sapiens); assay: In vitro cytotoxicity in uninfected KB cells; Low drug solubility
[4] = test system: Human alphaherpesvirus 1; assay: Inhibitory activity against herpes simplex virus type-1 (HSV-1) replication in infected KB cells; assay type: functional, organism-based; conditions: Human alphaherpesvirus 1, KB; how it was run: as §1

| IC50 [1] [µg/mL] | IC50 [4] [µg/mL] | Compound | selectivity ratio [2] | IC50 [3] [µg/mL] |
| --- | --- | --- | --- | --- |
| 53 (≈ 275 µM) |  | Cc1cc(Cl)nc2cc(N)ccc12 | 3 |  |
| 10 (≈ 46.5 µM) |  | CC(=O)Nc1ccc2c(C)cc(N)nc2c1 | 3 |  |
| 21 (≈ 89.5 µM) |  | CC(=O)Nc1ccc2c(C)cc(Cl)nc2c1 | 4 |  |
| 6 (≈ 29.8 µM) |  | Cc1cc(N(C)C)nc2cc(N)ccc12 | 2 |  |
| 4 (≈ 23.1 µM) |  | Cc1cc(N)nc2cc(N)ccc12 | 7 |  |
| 40 (≈ 253 µM) |  | Cc1ccnc2cc(N)ccc12 | 2 |  |
| 18 (≈ 74 µM) |  | CC(=O)Nc1ccc2c(C)cc(N(C)C)nc2c1 | 6 |  |
|  | 29 (≈ 133 µM) | Cc1c(O)nc2cc(N(C)C)ccc2c1O | 3 |  |
| 31 (≈ 155 µM) |  | CC(=O)Nc1ccc2c(C)ccnc2c1 | 7 |  |
| 27 (≈ 84.4 µM) |  | CCN(CC)CCCC(C)Nc1ccnc2cc(Cl)ccc12 (stereo not given) [CHLOROQUINE] | 3 |  |

Continued, molecule first:

| Compound | IC50 [1] [µg/mL] | IC50 [4] [µg/mL] | selectivity ratio [2] | IC50 [3] [µg/mL] |
| --- | --- | --- | --- | --- |
| Cc1cn([C@@H]2O[C@H](CO)[C@@H](O)[C@@H]2O)c(=O)[nH]c1=O | 0.6 (≈ 2.32 µM) |  | 833 |  |
| CN(C)c1ccc2ccc(N(C)C)nc2c1 | 6 (≈ 27.9 µM) |  | 3 |  |
| CN(C)c1ccc2ccc(N)cc2n1 | 51 (≈ 272 µM) |  | 3 |  |
| CN(C)c1ccc2ccc(N)nc2c1 | 2 (≈ 10.7 µM) |  | 5 |  |
| Cc1cnc2cc(N(C)C)ccc2c1 | 7.6 (≈ 40.8 µM) |  | 9 |  |
| Cc1c(N(C)C)nc2cc(N(C)C)ccc2c1Cl | 49 (≈ 186 µM) |  |  | > 32 |
| Nc1ccc2ccc(N)nc2c1 | 10 (≈ 62.8 µM) |  |  |  |
| CNc1cc(C)nc2cc(N(C)C)ccc12 | 6 (≈ 27.9 µM) |  | 2 |  |
| CNc1ccc2ccc(N(C)C)cc2n1 | 11 (≈ 54.7 µM) |  | 2 |  |
| Cc1ccc2ccc(N(C)C)cc2n1 | 4.5 (≈ 24.2 µM) |  | 9 |  |
| Cc1c(Cl)nc2cc(N(C)C)ccc2c1Cl | 13 (≈ 51 µM) |  | 2 | > 32 |
| Cc1cc(N(C)C)c2ccc(N(C)C)cc2n1 | 9 (≈ 39.2 µM) |  | 2 |  |
| CN(C)c1ccc2ccc(O)nc2c1 | 30 (≈ 159 µM) |  | 5 |  |
| CN(C)c1ccc2c(N(C)C)cc(N(C)C)nc2c1 | 5 (≈ 19.4 µM) |  | 4 |  |
| Cc1cc(Cl)c2ccc(N(C)C)cc2n1 | 7 (≈ 31.7 µM) |  | 3 |  |
| Cc1cc(O)c2ccc(N(C)C)cc2n1 | 23 (≈ 114 µM) |  | 19 |  |
| Nc1nc2c(ncn2COCCO)c(=O)[nH]1 [ACYCLOVIR] | 2.6 (≈ 11.5 µM) |  | > 38 |  |
| CCC(=O)C(CCCCCCOc1ccc(OC)cc1Cl)C(=O)CC [ARILDONE] | 11 (≈ 29.8 µM) |  | 7 |  |
| O=C(O)P(=O)(O)O [FOSCARNET] | 189 (≈ 1500 µM) |  | 8 |  |
| Nc1ncnc2c1ncn2[C@@H]1O[C@H](CO)[C@@H](O)[C@@H]1O [VIDARABINE] | 5.6 (≈ 21 µM) |  | 7 |  |
